Test results: paper PMC2834884 (Journal of immunology (Baltimore, Md. : 1950), 2009)
Like-named read-outs stand apart in the source and are kept apart here.

What was measured:
CD1d = biological target: T1, CD1d (Mus musculus, UniProt P11609); assay: Decay of glycolipids from CD1d measured by L317 binding; conditions: surface plasmon resonance, 25°C
T1 sequence (P11609 22-305 limits assumed): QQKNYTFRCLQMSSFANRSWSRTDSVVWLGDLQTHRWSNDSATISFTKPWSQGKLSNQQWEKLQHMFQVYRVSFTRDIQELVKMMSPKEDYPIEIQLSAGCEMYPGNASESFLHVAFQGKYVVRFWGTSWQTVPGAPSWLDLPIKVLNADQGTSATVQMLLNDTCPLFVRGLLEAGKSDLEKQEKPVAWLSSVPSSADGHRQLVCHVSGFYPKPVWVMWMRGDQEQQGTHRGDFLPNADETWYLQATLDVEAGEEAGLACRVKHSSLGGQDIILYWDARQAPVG
T1 sequence (P01887 21-119 partner): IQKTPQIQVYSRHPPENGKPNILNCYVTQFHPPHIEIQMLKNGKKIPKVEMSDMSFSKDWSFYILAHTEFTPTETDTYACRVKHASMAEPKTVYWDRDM
How it was run: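 His-tagged mouse CD1d pulsed overnight with each glycolipid, then captured on Ni-charged NTA sensor chip channels; complexes allowed to decay for varied times before a saturating dose of αGalCer/CD1d-specific mAb L317 was flowed over. Binding was measured by surface plasmon resonance at 25°C and normalized to maximum binding for each antigen.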

monoclonal antibody L317 = assay: L317 antibody binding to glycolipid/CD1d complexes; conditions: surface plasmon resonance
How it was run: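 Real-time binding of L317 to glycolipid-loaded CD1d was measured by surface plasmon resonance at 25°C. Kinetic parameters came from fitting specific sensorgrams.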

1.2 Vα14i NKT hybridoma = assay: ERK1/2 phosphorylation in Vα14i NKT hybridoma after glycolipid-pulsed APCs; type: cell-based, mouse; conditions: 1.2 hybridoma; for extent of ERK1/2 phosphorylation: A20-CD1d cells as APCs
How it was run: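 A20-CD1d cells (10^6/ml) were pulsed 2 h with glycolipid (DMSO stock diluted in PBS), washed cold, and mixed with hybridoma cells at 4:1 on ice, then pelleted and warmed to 37°C for timed intervals. Cells were fixed in 4% PFA, stained for Thy1.2, permeabilized in 90% methanol and stained for ppERK1/2. Flow cytometry was gated on Thy1.2+ cells with t = 0 as negative control. Values are % ppERK+ (glycolipid) minus % ppERK+ (vehicle).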

Vα14i NKT cells = assay: Ex vivo activation of Vα14i NKT cells after i.v. glycolipid; type: in vivo, mouse; conditions: 1 μg i.v.; for Vα14i NKT cell activation (percentage producing IFNγ, IL-4 and TNF; CD69 and CD40L expression): two hours after injection
How it was run: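 Mice received glycolipid i.v. (DMSO stock diluted in PBS, heated 56°C 10 min). Spleens were taken at 2 h, mechanically dissociated, filtered and red cells lysed. Cells were stained with mAbs together with CD1d tetramer in PBS/10% FCS at 4°C for 45 min and analysed by flow cytometry.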

NK cells = assay: NK cell trans-activation; type: in vivo, mouse; conditions: 1 μg i.v., 18 h after injection, liver and spleen
How it was run: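 Glycolipid (DMSO stock diluted in PBS) was given i.v. Liver was perfused via portal vein and mononuclear cells isolated at the 40/60% Percoll interface (900 g, 20 min); splenocytes were dissociated and red cells lysed. Cells were surface-stained at 4°C for 45 min, then permeabilized with Cytofix/Cytoperm for intracellular IFNγ staining and flow cytometry.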

CD40−/− mice = assay: Serum IFNγ in CD40-deficient mice; type: in vivo, mouse; conditions: 1 μg i.v., serum at 6 h and 24 h, versus C57BL/6
How it was run: (§1)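 Glycolipid was dissolved at 100 μg/mL in DMSO, diluted in PBS, heated 56°C 10 min and vortexed. Glycolipid or vehicle was injected i.v. and mice bled at set times. Serum cytokines were quantified by sandwich ELISA with paired capture/detection mAbs.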

[1] = biological target: T2, glycolipid/CD1d complexes on splenic APC (Mus musculus, UniProt P11609); type: in vivo; conditions: 1 μg i.v.
T2 sequence (P11609 22-336): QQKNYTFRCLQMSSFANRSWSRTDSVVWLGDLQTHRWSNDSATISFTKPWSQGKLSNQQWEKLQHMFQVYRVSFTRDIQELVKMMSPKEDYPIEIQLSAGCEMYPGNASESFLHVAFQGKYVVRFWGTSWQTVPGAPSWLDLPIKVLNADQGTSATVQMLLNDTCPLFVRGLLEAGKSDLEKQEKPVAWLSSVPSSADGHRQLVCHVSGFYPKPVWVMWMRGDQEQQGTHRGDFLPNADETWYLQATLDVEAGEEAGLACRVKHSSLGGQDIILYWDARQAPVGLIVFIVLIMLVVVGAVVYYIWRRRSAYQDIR
T2 sequence (P01887 21-119 partner): T1 sequence (P01887 21-119 partner)
How it was run: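 At set times after i.v. immunization, spleens were collagenase D-digested at 37°C, treated with 5 mM EDTA for 5 min and strained. Cells were split into CD11c-enriched and depleted fractions with anti-CD11c magnetic beads. A dose range of each fraction was cultured with 1.2 hybridoma cells (2 × 10^5/well) without added antigen. Supernatant IL-2 was measured by sandwich ELISA.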

C57BL/6J mice = assay: Serum cytokine ELISA after i.v. injection of glycolipid; type: in vivo, mouse; conditions: 1 μg i.v.
How it was run: as §1

[2] = biological target: Vα14i/Vβ8.2 TCR of 1.2 Vα14i NKT cell hybridoma (Mus musculus, UniProt A0A0B4J1J9+A0A0G2JG46+A0A140T8N6+P11609); assay: Equilibrium glycolipid/CD1d tetramer staining of 1.2 hybridoma; type: binding; conditions: glycolipid/CD1d tetramers
splenic DC = assay: Phenotype of splenic DC from glycolipid immunized mice; type: in vivo, mouse; conditions: 17.5 h and 44 h after immunization
[3] = APC harvested 1.5 h after immunization

SMILES | t1/2 (dissociation of glycolipid from CD1d) (CD1d) [h] | t1/2 (dissociation of glycolipid from CD1d) (CD1d; listed as CD1d/αGalCer) [h] | affinity of L317 for glycolipid bound to CD1d (monoclonal antibody L317) | extent of ERK1/2 phosphorylation (1.2 Vα14i NKT hybridoma) | Vα14i NKT cell activation (percentage producing IFNγ, IL-4 and TNF; CD69 and CD40L expression) (Vα14i NKT cells) | IFNγ production by NK cells (trans-activation) (NK cells) | IFNγ levels in CD40-deficient mice (CD40−/− mice) | IL-2 release by 1.2 hybridoma with APC from immunized mice [1, 3] | stability of complexes with CD1d in vivo ([1]; functional bioassay) | serum IFNγ level (C57BL/6J mice) | serum IL-4 level (C57BL/6J mice) | tetramer binding to 1.2 hybridoma cells [2] | t1/2 (dissociation of glycolipid from CD1d) (CD1d; listed as CD1d/OCH) [h] | ERK1/2 phosphorylation (1.2 Vα14i NKT hybridoma; BMDCs or splenic B cells as APCs) | CD40L expression on Vα14i NKT cells (Vα14i NKT cells; 2 h after injection, spleen) | increased expression of CD80, CD86 and CD1d in splenic DC (splenic DC) | IL-2 release by 1.2 hybridoma with APC from immunized mice ([1]; APC harvested 17.5 h and 44 h after immunization)
CCCCCCCCCCCCCCCCCCCCCCCCCC(=O)N[C@@H](CO[C@H]1O[C@H](CO)[C@H](O)[C@H](O)[C@H]1O)[C@H](O)[C@H](O)CCCCCCCCCCCCCC [αGalCer, α-galactosyl ceramide] | 5.043 | 5.043 ± 2.207 | highest | dose-dependent increase in ppERK | highest percentage | highest percentage of IFNγ-expressing NK cells | strongly reduced | best response | much more stable in vivo than OCH |  |  |  |  |  |  |  | 
CCCCCCCCCCCCCCCCCCCCCCCC(=O)N[C@@H](COC1OC(CO)C(O)C(O)C1O)[C@H](O)[C@H](O)CCCCC (some centres unmarked) [OCH] | 1.09 |  | weaker | indistinguishable | less potent than αGalCer | Impaired NK cell trans-activation |  | higher production of IL-2 than C-glycoside |  | relatively low levels of IFNγ | high levels of IL-4, equivalent to αGalCer | barely able to bind | 1.09 ± 0.63 | induced fewer 1.2 cells to phosphorylate ERK1/2 than αGalCer | induced more CD40L than C-glycoside | to the same extent as αGalCer | considerably reduced compared to αGalCer and C-glycoside
